Experimental data published in ChEMBL document CHEMBL5360615, “Pharmacological and Physicochemical Properties Optimization for Dual-Target Dopamine D3 (D3R) and μ-Opioid (MOR) Receptor Ligands as Potentially Safer Analgesics” (J Med Chem, 2023).
Activity calls are given as the source filed them. The calls are words filed in the database; no cut-off is given here.

Key:
[1] = target: T1, Mu-type opioid receptor (Mus musculus, UniProt P42866); test: Agonist activity at Rluc8 fused mouse MOR transfected in HEK293T cells coexpressing wild type GRK2 assessed as arrestin-3 recruitment using coelenterazine as substrate incubated for 40 mins by BRET assay; format: functional, cell-based
In short: (§1)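 HEK293T cells transiently transfected with BRET sensors (DNA:PEI 1:6), plated into poly-D-lysine plates and assayed 48 h post-transfection. Cells washed and held in D-PBS 30 min at 37 °C. Coelenterazine h 5 μM final; ligands 10 μM to 0.01 nM. At least three independent experiments in duplicate.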

[2] = target: Mu-type opioid receptor (Homo sapiens, UniProt P35372); test: Displacement of [3H]-DAMGO from human MOR receptor expressed in HEK293T cell membrane assessed as inhibition constant incubated for 60 mins by MicroBeta scintillation counting method; format: cell membranes
In short: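 HEK293 cells stably expressing human MOR, grown in DMEM with 10% FBS and hygromycin B; membranes prepared from confluent cells. Binding buffer 50 mM Tris, 5 mM MgCl2, pH 7.4. Nonspecific binding with 10 μM naloxone. 60 min at RT, then GF/C filtration.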

[3] = target: T1, Mu-type opioid receptor; test: Agonist activity at Rluc8 fused mouse MOR transfected in HEK293T cells assessed as Nb33 recruitment using coelenterazine as substrate incubated for 40 mins by BRET assay; format: functional, cell-based; in short: as §1
[4] = target: T1, Mu-type opioid receptor; test: (§2) Agonist activity at SNAP-tagged mouse MOR transfected in HEK293T cells coexpressing wild type Galpha-i2, venus-tagged Gbeta-1 (156 to 239 residues), venus-tagged Ggamma2 (1 to 155 residues) and Rluc8 fused masGRK3ct assessed as Galpha-i2 activation using coelenterazine as substrate incubated for 40 mins by BRET based GPA assay; format: functional, cell-based; in short: as §1
[5] = target: D(2) dopamine receptor (Homo sapiens, UniProt P14416); test: Displacement of [3H]N-methylspiperone from human D2L receptor expressed in HEK293T cell membrane assessed as inhibition constant incubated for 60 mins by MicroBeta scintillation counting method; format: cell membranes
[6] = target: T2, D(3) dopamine receptor (Homo sapiens, UniProt P35462); test: Displacement of [3H]N-methylspiperone from human D3R receptor expressed in HEK293T cell membrane assessed as inhibition constant incubated for 60 mins by MicroBeta scintillation counting method; format: cell membranes
[7] = target: T1, Mu-type opioid receptor; test: as §2, with “Partial agonist” for “Agonist”; format: functional, cell-based; in short: as §1
[8] = target: T2, D(3) dopamine receptor; test: as §2, with “Antagonist” for “Agonist”, “human D3R receptor” for “mouse MOR”, “Galpha-oA,” for “Galpha-i2,”, “Galpha-oA” for “Galpha-i2”, “mins in presence of quinpirole” for “mins”; format: functional, cell-based
[9] = target: Mu-type opioid receptor (Mus musculus) (UniProt P42866); test: (§3) Partial agonist activity at Rluc8 fused mouse MOR transfected in HEK293T cells assessed as Nb33 recruitment using coelenterazine as substrate incubated for 40 mins by BRET assay; format: functional, cell-based; in short: as §1
[10] = target: Mu-type opioid receptor (Mus musculus) (UniProt P42866); test: as §2, with “Partial agonist” for “Agonist”, “activation at 10 uM” for “activation”, “assay relative to control” for “assay”; format: functional, cell-based; in short: as §1
[11] = target: Mu-type opioid receptor (Mus musculus) (UniProt P42866); test: Partial agonist activity at Rluc8 fused mouse MOR transfected in HEK293T cells assessed as Nb33 recruitment at 10 uM using coelenterazine as substrate incubated for 40 mins by BRET assay relative to control; format: functional, cell-based; in short: as §1
[12] = target: Mu-type opioid receptor (Mus musculus) (UniProt P42866); test: as §2, with “Partial agonist” for “Agonist”; format: functional, cell-based; in short: as §1
[13] = target: Mu-type opioid receptor (Mus musculus) (UniProt P42866); test: Partial agonist activity at Rluc8 fused mouse MOR transfected in HEK293T cells coexpressing wild type GRK2 assessed as arrestin-3 recruitment at 10 uM using coelenterazine as substrate incubated for 40 mins by BRET assay relative to control; format: functional, cell-based
In short: (§4)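 HEK293T cells transiently transfected with BRET sensors (DNA:PEI 1:6), plated into poly-D-lysine plates and assayed 48 h post-transfection. Cells washed and held in D-PBS 30 min at 37 °C. Coelenterazine h 5 μM final; ligands 10 μM to 0.01 nM. […] At least three independent experiments in duplicate.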

[14] = target: Mu-type opioid receptor (Mus musculus) (UniProt P42866); test: (§5) Partial agonist activity at Rluc8 fused mouse MOR transfected in HEK293T cells coexpressing wild type GRK2 assessed as arrestin-3 recruitment using coelenterazine as substrate incubated for 40 mins by BRET assay; format: functional, cell-based; in short: as §1
[15] = target: Mu-type opioid receptor (Mus musculus) (UniProt P42866); test: Agonist activity at Rluc8 fused mouse MOR transfected in HEK293T cells assessed as Nb33 recruitment at 10 uM using coelenterazine as substrate incubated for 40 mins by BRET assay relative to control; format: functional, cell-based; in short: as §4
[16] = target: Mu-type opioid receptor (Mus musculus) (UniProt P42866); test: Agonist activity at Rluc8 fused mouse MOR transfected in HEK293T cells coexpressing wild type GRK2 assessed as arrestin-3 recruitment at 10 uM using coelenterazine as substrate incubated for 40 mins by BRET assay relative to control; format: functional, cell-based; conditions: filed as agonist; in short: as §4
[17] = target: Mu-type opioid receptor (Mus musculus) (UniProt P42866); test: as §2, with “activation at 10 uM” for “activation”, “assay relative to control” for “assay”; format: functional, cell-based; conditions: filed as agonist; in short: as §4
[18] = target: T1, Mu-type opioid receptor; test: as §3; format: functional, cell-based; in short: as §1
[19] = target: T2, D(3) dopamine receptor; test: as §2, with “Partial agonist” for “Agonist”, “human D3R receptor” for “mouse MOR”, “Galpha-oA,” for “Galpha-i2,”, “Galpha-oA” for “Galpha-i2”; format: functional, cell-based
[20] = target: T1, Mu-type opioid receptor; test: as §5; format: functional, cell-based; in short: as §1

T2 sequence (P35462 whole entry): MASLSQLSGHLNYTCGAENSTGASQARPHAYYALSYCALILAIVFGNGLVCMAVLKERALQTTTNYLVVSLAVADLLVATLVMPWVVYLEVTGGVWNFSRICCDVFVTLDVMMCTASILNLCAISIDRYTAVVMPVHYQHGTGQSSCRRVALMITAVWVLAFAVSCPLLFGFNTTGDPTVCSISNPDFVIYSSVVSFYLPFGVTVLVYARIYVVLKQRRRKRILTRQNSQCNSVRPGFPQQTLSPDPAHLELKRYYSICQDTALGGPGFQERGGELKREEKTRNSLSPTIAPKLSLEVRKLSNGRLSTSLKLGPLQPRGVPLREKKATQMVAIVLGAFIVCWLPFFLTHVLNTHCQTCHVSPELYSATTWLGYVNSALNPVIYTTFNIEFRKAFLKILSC
T1 sequence (P42866 whole entry, the tested form may be a part): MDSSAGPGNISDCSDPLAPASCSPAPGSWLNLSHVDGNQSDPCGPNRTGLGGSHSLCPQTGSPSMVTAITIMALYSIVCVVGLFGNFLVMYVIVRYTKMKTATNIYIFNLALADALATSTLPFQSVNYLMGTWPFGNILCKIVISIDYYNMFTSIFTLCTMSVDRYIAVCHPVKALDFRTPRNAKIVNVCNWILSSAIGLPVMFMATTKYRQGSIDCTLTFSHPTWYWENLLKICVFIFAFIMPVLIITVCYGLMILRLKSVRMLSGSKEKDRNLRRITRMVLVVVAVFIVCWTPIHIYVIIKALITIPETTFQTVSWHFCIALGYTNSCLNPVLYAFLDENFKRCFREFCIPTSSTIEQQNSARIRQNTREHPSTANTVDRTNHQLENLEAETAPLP
Chain of Mu-type opioid receptor (Mus musculus) (P42866 whole entry, the tested form may be a part): as above
Chain of Mu-type opioid receptor (Homo sapiens, UniProt P35372) (P35372 whole entry): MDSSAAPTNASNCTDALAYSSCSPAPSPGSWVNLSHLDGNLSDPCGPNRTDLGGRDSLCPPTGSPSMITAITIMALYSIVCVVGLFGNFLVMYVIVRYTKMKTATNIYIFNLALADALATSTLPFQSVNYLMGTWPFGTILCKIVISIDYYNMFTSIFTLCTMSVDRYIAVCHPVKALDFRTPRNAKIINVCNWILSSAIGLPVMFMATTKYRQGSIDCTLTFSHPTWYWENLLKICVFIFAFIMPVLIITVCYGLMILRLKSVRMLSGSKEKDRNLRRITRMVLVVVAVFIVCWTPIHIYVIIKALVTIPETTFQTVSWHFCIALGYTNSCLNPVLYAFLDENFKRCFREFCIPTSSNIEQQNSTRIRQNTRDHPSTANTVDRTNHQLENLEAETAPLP
Chain of D(2) dopamine receptor (P14416 whole entry): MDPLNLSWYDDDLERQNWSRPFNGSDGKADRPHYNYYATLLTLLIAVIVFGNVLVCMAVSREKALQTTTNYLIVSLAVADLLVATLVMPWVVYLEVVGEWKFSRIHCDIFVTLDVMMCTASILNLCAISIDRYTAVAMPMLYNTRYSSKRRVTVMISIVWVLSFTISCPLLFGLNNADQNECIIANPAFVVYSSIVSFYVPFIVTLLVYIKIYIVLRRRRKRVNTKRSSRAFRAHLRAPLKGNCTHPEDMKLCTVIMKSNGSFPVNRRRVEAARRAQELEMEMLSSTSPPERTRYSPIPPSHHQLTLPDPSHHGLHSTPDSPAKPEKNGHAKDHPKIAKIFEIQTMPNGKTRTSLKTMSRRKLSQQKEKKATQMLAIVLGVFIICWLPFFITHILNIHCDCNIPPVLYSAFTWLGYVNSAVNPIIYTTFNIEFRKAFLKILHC

Compound | Ki [2] [nM] | Ki [5] [nM] | Ki [6] [nM] | further results
Clc1cccc(N2CCN(CCC3(c4ccccn4)CCOCC3)CC2)c1Cl | 691 |  |  | EC50 [1]: 6480 nM; EC50 [3]: 1590 nM; EC50 ([4]; read-out: EC50): 848 nM
CN(C)C(=O)C(CCN1C[C@H](O)C[C@H]1CN1CCN(c2cccc(C(F)(F)F)n2)CC1)(c1ccccc1)c1ccccc1 | 782 | 4660 | 2700 | 
Clc1cccc(N2CCN(CCCOC3(c4ccccn4)CCOCC3)CC2)c1Cl | 1750 |  |  | 
CCC1(CC)CC(OCCCN2CCN(c3cccc(C(F)(F)F)n3)CC2)(c2ccccn2)CCO1 (stereo unspecified) | 745 | 1240 |  | 
CN(C)C(=O)C(CCN[C@@H]1C[C@H]1c1ccc(Cl)cc1)(c1ccccc1)c1ccccc1 (relative stereo) | 12.3 |  |  | 
COc1ccc([C@@H]2C[C@H]2NCCC(C(=O)N(C)C)(c2ccccc2)c2ccccc2)cc1 (relative stereo) | 81.8 |  |  | 
CN(C)C(=O)C(CCN1C[C@H](O)C[C@H]1C(=O)NCCCCN1CCN(c2cccc(Cl)c2Cl)CC1)(c1ccccc1)c1ccccc1 | 564 |  |  | EC50 [7]: 1810 nM
FC(F)(F)c1cccc(N2CCN(CCC3(c4ccccn4)CCOCC3)CC2)n1 | 1670 |  |  | 
CN(C)C(=O)C(CCN1C[C@H](F)C[C@H]1C(=O)NCCCCN1CCN(c2nsc3ccccc23)CC1)(c1ccccc1)c1ccccc1 | 146 | 322 | 53 | EC50 [8]: 90.9 nM; IC50 [8]: 91.2 nM; Activity [9]: inactive; Activity [10]: inactive; Emax [11]: inactive; Activity [12]: inactive; Activity [13]: inactive; Activity [14]: inactive
COc1ccsc1CNCC[C@@]1(c2ccccn2)CCOC2(CCCC2)C1 [OLICERIDINE] |  | 83200 | 6860 | Emax [10]: 93.2%; Emax [11]: 31.4%; Emax [13]: 49.1%
CN(C)C(=O)C(CCN[C@@H]1C[C@H]1c1ccc(F)cc1)(c1ccccc1)c1ccccc1 (relative stereo) | 47 |  |  | 
Clc1ccc([C@@H]2C[C@H]2NCCC2(c3ccccn3)CCOC3(CCCC3)C2)cc1 (relative stereo) | 85.2 | 5520 | 361 | Emax [15]: 24.9%; EC50 [1]: 261 nM; EC50 [8]: 271 nM; IC50 [8]: 269 nM; Emax [16]: 51.3%; EC50 [3]: 406 nM; EC50 ([4]; read-out: EC50): 73.4 nM; EC50 ([4]; read-out: pEC50 (converted)): 72.4 nM; Emax [17]: 97.6%
CN(C)C(=O)C(CCN1C[C@H](O)C[C@H]1CN1CCN(c2cccc(Cl)c2Cl)CC1)(c1ccccc1)c1ccccc1 | 529 | 1180 | 247 | Activity [8]: inactive; EC50 [18]: 3330 nM; Emax ([10]; filed as partial agonist): 73.6%; Emax [11]: 12.7%; EC50 [7]: 3450 nM; Activity [13]: inactive; Activity [14]: inactive
CN(C)C(=O)C(CCN1C[C@H](F)C[C@H]1C(=O)NCCCCN1CCN(c2cccc(Cl)c2Cl)CC1)(c1ccccc1)c1ccccc1 | 787 |  |  | 
Clc1ccc([C@@H]2C[C@H]2NCCC2(c3ccccn3)CCOCC2)cc1 (relative stereo) | 1580 |  |  | 
FC(F)(F)c1cccc(N2CCN(CCCOC3(c4ccccn4)CCOC4(CCCC4)C3)CC2)n1 (stereo unspecified) | 1640 | 1310 | 286 | 
CN(C)C(=O)C(CCN1CCN(c2cccc(C(F)(F)F)n2)CC1)(c1ccccc1)c1ccccc1 | 1.23 |  |  | 
CC1CCC(CN2CCN(c3cccc(Cl)c3Cl)CC2)CN1CCC(C(=O)N(C)C)(c1ccccc1)c1ccccc1 (stereo unspecified) | 867 | 146 | 309 | 

Compound | Ki [2] [nM] | Ki [5] [nM] | Ki [6] [nM] | further results
CN(C)C(=O)C(CCN1CCN(c2nsc3ccccc23)CC1)(c1ccccc1)c1ccccc1 | 0.364 | 465 |  | 
CN(C)C(=O)C(CCN1C[C@H](F)C[C@H]1C(=O)NCCCCN1CCN(c2cccc(C(F)(F)F)n2)CC1)(c1ccccc1)c1ccccc1 | 192 |  |  | EC50 [18]: 5750 nM; EC50 [7]: 1160 nM
CCC1(CC)CC(OCCCNCc2cccc(C(F)(F)F)n2)(c2ccccn2)CCO1 (stereo unspecified) | 2520 |  | 2700 | 
FC(F)(F)c1cccc(N2CCN(CCCOC3(c4ccccn4)CCOCC3)CC2)n1 | 2070 |  |  | 
CN(C)C(=O)C(CCN1C[C@H](O)C[C@H]1C(=O)NCCCCN1CCN(c2cccc(C(F)(F)F)n2)CC1)(c1ccccc1)c1ccccc1 | 791 |  |  | EC50 [7]: 470 nM
CCC1(CC)CC(OCCCNCc2cccc(Cl)c2Cl)(c2ccccn2)CCO1 (stereo unspecified) | 540 | 13400 | 1180 | 
CCc1cc(Cl)c(OC)c(N2CCN(CCCCc3cn(CCC(C(=O)N(C)C)(c4ccccc4)c4ccccc4)nn3)CC2)c1 | 2120 |  |  | 
CN(C)C(=O)C(CCN1CCC(CCN2CCN(c3cccc(Cl)c3Cl)CC2)C1)(c1ccccc1)c1ccccc1 (stereo unspecified) | 23.5 | 117 | 20.2 | EC50 [18]: 658 nM; Emax ([10]; filed as partial agonist): 85.4%; Emax [11]: 14.6%; EC50 [7]: 158 nM; Emax [13]: 10.5%; EC50 [19]: 41.7 nM; EC50 [20]: 470 nM
C[C@@H](NC(=O)[C@@H](N)Cc1ccc(O)cc1)C(=O)NCC(=O)N(C)[C@@H](Cc1ccccc1)C(=O)NCCO |  |  |  | Emax ([15]; filed as agonist): 98.5%; Emax [16]: 98.7%
CCCN(CCC(C(=O)N(C)C)(c1ccccc1)c1ccccc1)[C@@H]1C[C@H]1c1ccc(Cl)cc1 (relative stereo) | 31.2 |  |  | 
COc1ccccc1[C@@H]1C[C@H]1NCCC(C(=O)N(C)C)(c1ccccc1)c1ccccc1 (relative stereo) | 55.2 |  |  | 
Clc1cccc(N2CCN(CCCCNCCC3(c4ccccn4)CCOCC3)CC2)c1Cl | 1460 |  |  | 
CCc1cc(Cl)c(OC)c(N2CCN(C[C@@H]3C[C@@H](O)CN3CCC(C(=O)N(C)C)(c3ccccc3)c3ccccc3)CC2)c1 | 377 | 870 | 111 | IC50 [8]: 2950 nM; EC50 ([8]; hek293t): 2960 nM; Activity [9]: inactive; Emax ([10]; filed as partial agonist): 86.1%; Emax [11]: inactive; EC50 [7]: 3310 nM; Activity [13]: inactive; EC50 [19]: 25.4 nM; Activity [14]: inactive
CCC1(CC)CC(OCCCN2CCN(c3cccc(Cl)c3Cl)CC2)(c2ccccn2)CCO1 (stereo unspecified) | 2270 | 122 | 21.7 | 
Fc1cncc(CNCC[C@@]2(c3ccccn3)CCOC3(CCCC3)C2)c1 | 54.7 | > 100000 | 85100 | 
CCc1cc(Cl)c(OC)c(N2CCN(Cc3cn(CCC(C(=O)N(C)C)(c4ccccc4)c4ccccc4)nn3)CC2)c1 | 2380 |  |  | 
FC(F)(F)c1cccc(N2CCN(CCC3(c4ccccn4)CCOC4(CCCC4)C3)CC2)n1 (stereo unspecified) | 166 | 5430 | 734 | 
CN(C)C(=O)C(CCN(CCO)[C@@H]1C[C@H]1c1ccc(Cl)cc1)(c1ccccc1)c1ccccc1 (relative stereo) | 26.9 | 7330 |  | 
